Series [1] has as its system Mus musculus. In words: Antidepressant activity in chronic unpredictable mild stress ICR mouse model assessed as decrease in immobility time at 10 to 20 mg/kg measured after 2 weeks by tail suspension test. The series is classed as functional, organism-based. Conditions: dose 10-20 mg/kg. Summed up: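 ICR mice received CUMS for 4 weeks: 11 stressors given randomly twice daily, 42 days in total. OFT: 5 min session scoring distance, speed, rearing and dejection. FST/TST: 6 min, with immobility scored over the last 4 min. Sucrose preference test was also run. Mean ± SD, n = 6.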

Series [2] can be described thus: MRT infinity in Sprague-Dawley rat at 10 mg/kg, IG measured upto 1440 mins by LC-MS/MS analysis. Particulars: in vivo, po. The series is classed as ADME, organism-based.
A short description of series [3]: Inhibition of 5-HT2AR mRNA expression in zebra fish AB assessed as fold decrease in 2 delta delta CT level at 1 uM by RT-qPCR method relative to control. The series is classed as functional, Danio rerio. In short, it runs like this: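 Total RNA from zebrafish was extracted with Trizol and reverse-transcribed with MMLV. SYBR Green qPCR: 95 °C 2 min; 40 cycles of 95, 60 and 72 °C, 30 s each; then 72 °C for 5 min. 5-HT2AR was normalized to GAPDH by the 2^−ΔΔCT method; mean ± SD, n = 3.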
On the technique in general: Real-time PCR tracks product formation cycle by cycle.

A short description of series [4]: Half life in Sprague-Dawley rat at 10 mg/kg, IG measured upto 1440 mins by LC-MS/MS analysis. The series is classed as ADME, organism-based. Conditions: in vivo, po.
Series [5] has as its target T1, Amine oxidase [flavin-containing] A (Homo sapiens, UniProt P21397).
T1 sequence (P21397 whole entry): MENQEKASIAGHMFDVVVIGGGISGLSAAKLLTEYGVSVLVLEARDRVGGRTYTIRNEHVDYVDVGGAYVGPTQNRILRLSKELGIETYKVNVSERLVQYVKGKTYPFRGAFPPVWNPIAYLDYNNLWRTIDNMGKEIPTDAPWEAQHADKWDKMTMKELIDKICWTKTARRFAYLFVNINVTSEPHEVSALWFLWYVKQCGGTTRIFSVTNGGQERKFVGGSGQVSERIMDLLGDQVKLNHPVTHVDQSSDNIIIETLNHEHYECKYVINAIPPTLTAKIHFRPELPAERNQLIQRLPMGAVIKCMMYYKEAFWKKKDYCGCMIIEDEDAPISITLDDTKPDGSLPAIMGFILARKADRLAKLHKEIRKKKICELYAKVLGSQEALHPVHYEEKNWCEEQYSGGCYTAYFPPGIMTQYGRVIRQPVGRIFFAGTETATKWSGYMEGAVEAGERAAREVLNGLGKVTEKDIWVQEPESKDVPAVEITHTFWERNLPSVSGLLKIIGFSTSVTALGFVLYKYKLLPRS
The series is described as follows: Inhibition of MAO-A (unknown origin) using p-tyramine as substrate preincubated for 15 mins followed by substrate addition and measured after 15 mins by Amplex red fluorescence based microplate reader assay.

A short description of series [6]: Toxicity in mouse assessed as toxic effect on kidney at 10 to 20 mg/kg by H and E staining based assay. Particulars: in vivo, dose 10-20 mg/kg. The series is classed as organism-based. In short, it runs like this:
(§1)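 Mice given compound at 10 or 20 mg/kg, with fluoxetine 20 mg/kg as comparator. Paraffin tissue sections of 4 μm were cut. Staining: hematoxylin 5 min, 75% HCl-ethanol differentiation 30 s, eosin 2 min. Organs (liver, kidney, lung, heart, spleen) examined at ×400; hippocampus (CA1, CA3, DG) at ×200.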

Series [7] can be described thus: Cytotoxicity against human L02 cells assessed as reduction in cell growth measured after 48 hrs by MTT assay. The series is classed as toxicity, cell-based. Summed up:
(§2)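 MTT assay: PC12, SH-SY5Y or L02 cells at 5.0 × 10^3 per well were grown for 24 h, treated with compound dilutions from 10 mM DMSO stocks, and cultured 48 h. MTT was then added for 4 h at 37 °C, formazan dissolved in DMSO, and absorbance read at 570 nm. Viability is relative to blank control; IC50 from three repeats. Media contained 10% FBS.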
(In general: Formazan colour is commonly taken as a measure of viable cells.)

The subject of series [8] is Mus musculus. In words: Antidepressant activity in reserpine-induced ICR mouse model assessed as increase in total distance traveled at 10 to 20 mg/kg pretreated with reserpine for 3 days followed by compound addition for 1 week by open field test. The series is classed as functional, organism-based. Conditions: dose 10-20 mg/kg, time 1.0 weeks. Summed up:
(§3)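 Body weight was recorded daily. OFT: 5 min session scoring distance, speed, rearing and dejection. FST and TST: 6 min, with immobility scored over the last 4 min. Mean ± SD, n = 6; one-way ANOVA and t-test.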

In series [9] the test system is Mus musculus. The series is described as follows: Antidepressant activity in reserpine-induced ICR mouse model assessed as increase in mobility at 10 to 20 mg/kg pretreated with reserpine for 3 days followed by compound addition for 1 week by open field test. The series is classed as functional, organism-based. Conditions: dose 10-20 mg/kg, time 1.0 weeks. In short, it runs like this: as §3

A short description of series [10]: Toxicity in mouse assessed as toxic effect on liver at 10 to 20 mg/kg by H and E staining based assay. The series is classed as organism-based. Particulars: in vivo, dose 10-20 mg/kg. In short, it runs like this:
as §1

Series [11] deals with Mus musculus. The series is described as follows: Antidepressant activity in reserpine-induced mouse hippocampal tissue model assessed as increase in 5-HT level at 10 to 20 mg/kg pretreated with reserpine for 3 days followed by compound addition on day 4 to 10 by HPLC analysis. The series is classed as functional. Conditions: dose 10-20 mg/kg; time 6 day.
A short description of series [12]: Clearance in Sprague-Dawley rat at 10 mg/kg, IG measured upto 1440 mins by LC-MS/MS analysis. The series is classed as ADME, organism-based. Particulars: in vivo, po.
The next series deals with PC-12. The series is described as follows: Neurocytoprotective activity against CORT-induced damage in rat PC-12 cells at 0.5 uM measured after 24 hrs by MTT assay. The series is classed as functional, cell-based. In short, it runs like this:
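PC12 cells seeded at 5 × 10^4 cells/mL for 24 h. Medium was then replaced with compound (0.5–4.0 μM) plus 500 μM CORT (DMSO <1%) for 24 h. Viability was measured by MTT relative to the CORT model group.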

Series [13] relates to Mus musculus. In words: Antidepressant activity in reserpine-induced ICR mouse model assessed as reduction in immobility time at 10 to 20 mg/kg pretreated with reserpine for 3 days followed by compound addition on day 4 to 10 by forced swimming test. The series is classed as functional, organism-based. Particulars: dose 10-20 mg/kg, time 6.0 day. Summed up:
as §3

The subject of series [14] is Mus musculus. In words: Antidepressant activity in reserpine-induced mouse assessed as increase in 5-HT1AR expression at 10 to 20 mg/kg pretreated with reserpine for 3 days followed by compound addition on day 4 to 10 by Western blot analysis. Particulars: dose 10-20 mg/kg, time 6.0 day. The series is classed as functional, organism-based. Summed up: (§4)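 Whole-brain protein was quantified by BCA and diluted to 3 mg/mL, then run on 4−20% SDS-PAGE and blotted. Primary antibody at 4 °C overnight, secondary 1 h at room temperature. 5-HT1AR and 5-HT2AR levels are relative; mean ± SD, n = 3.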
(Immunoblotting shows a protein as a band on a membrane.)

Series [15] in a line: Half life in Sprague-Dawley rat at 2 mg/kg, iv measured upto 1440 mins by LC-MS/MS analysis. The series is classed as ADME, organism-based. Conditions: in vivo.
Series [16] in a line: AUC(0 to 24 hrs) in Sprague-Dawley rat at 2 mg/kg, iv measured upto 1440 mins by LC-MS/MS analysis. Conditions: in vivo. The series is classed as ADME, organism-based. The arrangement: dose 2 mg/kg, time < 1440 min, route iv.
The nature of series [17]: Cytotoxicity against human SH-SY5Y cells assessed as reduction in cell growth measured after 48 hrs by MTT assay. The series is classed as toxicity, cell-based. In short, it runs like this:
as §2

In series [18] the test system is Mus musculus. The series is described as follows: Antidepressant activity in reserpine-induced ICR mouse model assessed as increase in movement speed at 10 to 20 mg/kg pretreated with reserpine for 3 days followed by compound addition for 1 week by open field test. The series is classed as functional, organism-based. Particulars: dose 10-20 mg/kg, time 1.0 weeks. In short, it runs like this:
as §3

Series [19] concerns Mus musculus. In words: Antidepressant activity in reserpine-induced mouse assessed as downregulation of 5-HT2AR expression at 10 to 20 mg/kg pretreated with reserpine for 3 days followed by compound addition on day 4 to 10 by Western blot analysis. The series is classed as functional, organism-based. Conditions: dose 10-20 mg/kg, time 6.0 day. In short, it runs like this:
as §4

Activity calls are given as the source filed them. The calls are words filed in the database; no cut-off is given here.

As usually defined, the MRT inf is the average time that molecules of a dose stay in the body. Usually half-life stands for how long it takes for the measured level to halve. A low value points to rapid decline. One may read the IC50 as the concentration at which inhibition is half-maximal. In general, CL/F refers to the apparent clearance, not corrected for the fraction that reaches the circulation. By AUC(0-t) is commonly meant the area under the concentration-time curve up to a stated or last time point. Lower therefore signals less exposure.

For the compound `O=C1c2ccccc2-c2nccc3cc(OCCCCCN4CCN(c5ccccc5F)CC4)cc1c23`, the result with Mus musculus [1], in the series with Mus musculus [8], with Mus musculus [9], with PC-12, in the series on Mus musculus [13] and with Mus musculus [14] was Active. In addition, the outcome in the series on Mus musculus [18] and with Mus musculus [19] was Active. Further, in [2], the MRT inf came to 4.94 h. Besides, in [3], the “fold change (FC)” value is 0.014. For the same compound, the half-life in series [4] was 5.22 h; in [15] it was 6.31 h. For the same compound, in series [5], the IC50 is 0.004 µM. Besides, the Activity result in series [6] was “Non-Toxic”; in [10] it was “Non-Toxic”; in the series on Mus musculus [11], 579.92 ng/mL. For the same compound, the IC50 at 48 h is above 100 µM in series [7] and above 10 µM in [17]. Besides, the CL/F in series [12] worked out at 346 mL/min/kg. Also, the AUC(0-t) at 24 h in series [16] was 2230 ng·h/mL.

Source of the values: ChEMBL document CHEMBL5108057, “Development of MAO-A and 5-HT2AR Dual Inhibitors with Improved Antidepressant Activity” (J Med Chem, 2022).
